The subject of test [1] is Rattus norvegicus. The test is described as follows: Prophylactic antiinflammatory activity against adjuvant arthritic rat at dose of 25 mg/kg in noninjected 1 degree paw. The test is classed as functional. The gist of the method:
(§1)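 Heat-killed Mycobacterium tuberculosis ground and homogenized in paraffin oil (6 mg/mL); 0.1 mL injected into left hind paw. Drug dosed 1 h before challenge, then daily for 21 consecutive days; controls received methylcellulose. Both hind paw volumes measured by plethysmograph immediately and on day 21; % inhibition of Δ paw volume.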

The test system of test [2] is Rattus norvegicus. The test is described as follows: Prophylactic antiinflammatory activity against adjuvant arthritic rat at dose of 25 mg/kg in noninjected 2 degree paw. The test is classed as functional. The gist of the method: as §1
Test [3] has as its system Rattus norvegicus. Put plainly: Antiinflammatory activity against reverse passive Arthus reaction-synovitis in rat at dose of 50 mg/kg per orally. Conditions: po. The format is functional. In a few lines:
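Lewis rats dosed orally with drug or placebo 1 h before iv bovine serum albumin in saline, then 0.54 mg rabbit anti-BSA antibody intraarticular in one knee, saline in the other, under light anesthesia. Second oral dose at 3 h; the dose used is the total given before and after induction.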

The test system of test [4] is Rattus norvegicus. The test is described as follows: Prophylactic antiinflammatory activity against adjuvant arthritic rat at dose of 50 mg/kg in noninjected 2 degree paw. The format is functional. The gist of the method:
as §1

The test system of test [5] is Rattus norvegicus. Put plainly: Prophylactic antiinflammatory activity against adjuvant arthritic rat at dose of 50 mg/kg in noninjected 1 degree paw. The test is classed as functional. In a few lines: as §1
In test [6] the test system is Rattus norvegicus. Put plainly: Prophylactic anti-inflammatory activity in adjuvant arthritic rat at 12.5 mg/kg in noninjected 1 degree paw. The format is functional. The gist of the method: as §1
In test [7] the test system is Rattus norvegicus. The test is described as follows: Prophylactic anti-inflammatory activity in adjuvant arthritic rat at 12.5 mg/kg in noninjected 2 degree paw. The format is functional. In a few lines: as §1
Test [8] can be described thus: Therapeutic oral administration in adjuvant arthritic rat model at 25 mg/kg in noninjected 2 degree paw. On the set-up: dose 25 mg/kg, route oral. The format is ADME, organism-based. The gist of the method:
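Adjuvant arthritis (heat-killed M. tuberculosis in paraffin oil, 6 mg/mL, 0.1 mL into left hind paw) left to develop 7 days before first oral dose; treatment continued 35 days. Controls given methylcellulose; hind paw volumes measured by plethysmograph as Δ paw volume; % inhibition.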

Test [9] has as its system Rattus norvegicus. The test is described as follows: Prophylactic oral administration in adjuvant arthritic rat model at 25 mg/kg in noninjected 2 degree paw. The test is classed as functional. In a few lines:
as §1

Test [10] deals with Rattus norvegicus. Put plainly: Prophylactic anti-inflammatory activity in adjuvant arthritic rat at 6.25 mg/kg in noninjected 2 degree paw. The test is classed as functional. The gist of the method:
as §1

The test system of test [11] is Rattus norvegicus. Put plainly: Prophylactic anti-inflammatory activity in adjuvant arthritic rat at 6.25 mg/kg in noninjected 1 degree paw. The test is classed as functional. In a few lines:
as §1

For test [12], the system named is Rattus norvegicus. Put plainly: Prophylactic anti-inflammatory activity in adjuvant arthritic rat at 25 mg/kg in noninjected 1 degree paw. The test is classed as functional. The gist of the method:
as §1

In test [13] the test system is Rattus norvegicus. Put plainly: Prophylactic anti-inflammatory activity in adjuvant arthritic rat at 50 mg/kg in noninjected 1 degree paw. The test is classed as functional. In a few lines: as §1
Test [14] has as its system Rattus norvegicus. The test is described as follows: Prophylactic anti-inflammatory activity in adjuvant arthritic rat at 25 mg/kg in noninjected 2 degree paw. The format is functional. The gist of the method: as §1
Test [15] relates to Rattus norvegicus. The test is described as follows: Prophylactic anti-inflammatory activity adjuvant arthritic rat at 50 mg/kg in noninjected 2 degree paw. The format is functional. The gist of the method: as §1
Test [16] relates to Rattus norvegicus. Put plainly: Prophylactic anti-inflammatory activity in adjuvant arthritic rat at 45 mg/kg in noninjected 1 degree paw. The format is functional. The gist of the method: as §1
Test [17] concerns Rattus norvegicus. Put plainly: Prophylactic anti-inflammatory activity in adjuvant arthritic rat at 45 mg/kg in noninjected 2 degree paw. The test is classed as functional. The gist of the method:
as §1

Test [18] is described as follows: Inhibition of guinea pig Phosphodiesterase. The arrangement: species or system Cavia porcellus.

Take `CCCc1c(O)n(Cc2ccc(F)cc2)c2nc3c(n2c1=O)C(=O)N(C)CN3C`: the inhibition in vivo – broadly, the change of the read-out against control, counted positive when it falls – at 25 mg/kg in the test with Rattus norvegicus [1] came to 0%; with Rattus norvegicus [2], 56%. Besides, the inhibition in vivo at 50 mg/kg in the test with Rattus norvegicus [3] was 0%.
Consider `CN1CN(C)c2nc3n(Cc4ccccc4)c(O)c(Sc4ccccc4)c(=O)n3c2C1=O`, for which the inhibition in vivo at 50 mg/kg with Rattus norvegicus [4] is 23%; in the test with Rattus norvegicus [5], 15%.
`Cc1c(O)n(Cc2ccccc2)c2nc3c(n2c1=O)C(=O)N(C)CN3C`: the inhibition in vivo at 25 mg/kg in the test on Rattus norvegicus [1] is 0%; with Rattus norvegicus [2] it was 22%. The values for the inhibition in vivo at 12.5 mg/kg with Rattus norvegicus [6] and in the test with Rattus norvegicus [7] were 0% and 36%, respectively. Also, the inhibition in vivo at 50 mg/kg with Rattus norvegicus [4] is 69%; in the test with Rattus norvegicus [5], 46%; with Rattus norvegicus [3], 0%.
As to `C/C=C/Cc1c(O)n(Cc2ccccc2)c2nc3c(n2c1=O)C(=O)N(C)CN3C`, the results for the inhibition in vivo at 25 mg/kg in the test on Rattus norvegicus [1] and in the test on Rattus norvegicus [2] were 24% and 40%, respectively. The inhibition in vivo at 12.5 mg/kg in the test on Rattus norvegicus [6] is 20%. Further, the inhibition in vivo at 50 mg/kg in the test with Rattus norvegicus [4] was 71%; with Rattus norvegicus [5], 44%; with Rattus norvegicus [3], 0%.
As for `C/C(=C/Cc1c(O)n(Cc2ccccc2)c2nc3c(n2c1=O)C(=O)N(C)CN3C)C(F)(F)F`, the ED50 (commonly the dose that gives a 50% effect, or the effect in half of the subjects) in [8] came out at 4 mg/kg; in the test on Rattus norvegicus [9], 8.8 mg/kg. The results for the inhibition in vivo at 25 mg/kg in the test with Rattus norvegicus [1] and in the test on Rattus norvegicus [2] were 45% and 74%, respectively. Also, the inhibition in vivo at 12.5 mg/kg in the test with Rattus norvegicus [6] was found to be 47%; with Rattus norvegicus [7], 64%. Further, the results for the inhibition in vivo at 6.25 mg/kg with Rattus norvegicus [10] and with Rattus norvegicus [11] were 60% and 33%, respectively. Besides, in the test on Rattus norvegicus [3], the inhibition in vivo at 50 mg/kg stood at 25%.
Regarding `CCCc1c(O)n(Cc2ccccc2)c2nc3c(n2c1=O)C(=O)N(C)CN3C`, the results for the inhibition in vivo at 25 mg/kg in the test on Rattus norvegicus [1] and in the test on Rattus norvegicus [2] were 24% and 65%, respectively. The values for the inhibition in vivo at 12.5 mg/kg with Rattus norvegicus [6] and with Rattus norvegicus [7] were 16% and 38%, respectively. Also, the inhibition in vivo at 50 mg/kg with Rattus norvegicus [4] is 70%; in the test on Rattus norvegicus [5], 38%; in the test with Rattus norvegicus [3], 45%.
Consider `CC(C)=CCc1c(O)n(Cc2ccc(F)cc2)c2nc3c(n2c1=O)C(=O)N(C)CN3C`, for which the ED50 in test [8] worked out at 7.6 mg/kg. Further, the inhibition in vivo at 25 mg/kg was 24% in the test with Rattus norvegicus [12] and 49% in the test on Rattus norvegicus [2]. The inhibition in vivo at 50 mg/kg in the test with Rattus norvegicus [3] came to 18%.
With `CN1CN(C)c2nc3n(Cc4ccccc4)c(O)c(CCO)c(=O)n3c2C1=O`, the inhibition in vivo at 50 mg/kg in the test with Rattus norvegicus [3] is 8%.
As for `CCCc1c(O)n(Cc2cccs2)c2nc3c(n2c1=O)C(=O)N(C)CN3C`, the figures for the inhibition in vivo at 25 mg/kg in the test with Rattus norvegicus [1] and with Rattus norvegicus [2] were 20% and 51%, respectively. For the same compound, the inhibition in vivo at 12.5 mg/kg is 20% in the test on Rattus norvegicus [6] and 13% in the test on Rattus norvegicus [7].
For `CSc1c(O)n(Cc2ccccc2)c2nc3c(n2c1=O)C(=O)N(C)CN3C`, the inhibition in vivo at 50 mg/kg in the test with Rattus norvegicus [4] stood at 61%; in the test on Rattus norvegicus [5], 33%; with Rattus norvegicus [3], 10%.
Consider `CN(C)/C=c1\c(=O)n(Cc2ccccc2)c2nc3c(n2c1=O)C(=O)N(C)CN3C`, for which, in the test on Rattus norvegicus [3], the inhibition in vivo at 50 mg/kg was 27%.
With `CN1CN(C)c2nc3n(Cc4ccccc4)c(O)c(Cc4ccccc4)c(=O)n3c2C1=O`, the inhibition in vivo at 25 mg/kg in the test on Rattus norvegicus [1] was 34%; in the test with Rattus norvegicus [2], 49%. Moreover, the inhibition in vivo at 50 mg/kg in the test with Rattus norvegicus [4] turned out to be 63%; in the test with Rattus norvegicus [5], 46%; with Rattus norvegicus [3], 5%.
As for `C#CCc1c(O)n(Cc2ccccc2)c2nc3c(n2c1=O)C(=O)N(C)CN3C`, the inhibition in vivo at 25 mg/kg was found to be 35% in the test with Rattus norvegicus [1] and 21% in the test on Rattus norvegicus [2]. The inhibition in vivo at 50 mg/kg with Rattus norvegicus [4] came out at 13%; in the test with Rattus norvegicus [5], 36%; in the test on Rattus norvegicus [3] it was 6%.
On to `CN1CN(C)c2nc3n(Cc4ccc(F)cc4)c(O)cc(=O)n3c2C1=O`, for which the inhibition in vivo at 12.5 mg/kg came to 22% in the test on Rattus norvegicus [6] and 21% in the test with Rattus norvegicus [7]. The results for the inhibition in vivo at 25 mg/kg with Rattus norvegicus [12] and in the test on Rattus norvegicus [14] were 36% and 24%, respectively. In addition, the results for the inhibition in vivo at 50 mg/kg in the test on Rattus norvegicus [13], with Rattus norvegicus [3] and with Rattus norvegicus [15] were 37%, 9% and 46%, respectively.
Regarding `CN1CN(C)c2nc3n(Cc4ccccc4)c(O)c(C4C=CCCC4)c(=O)n3c2C1=O` (configuration not stated), the inhibition in vivo at 25 mg/kg in the test with Rattus norvegicus [1] stood at 12%; in the test with Rattus norvegicus [2], 15%. Moreover, the inhibition in vivo at 12.5 mg/kg in the test on Rattus norvegicus [6] amounted to 9%; in the test on Rattus norvegicus [7], 6%. Besides, the inhibition in vivo at 50 mg/kg was found to be 13% in the test on Rattus norvegicus [4], 13% in the test with Rattus norvegicus [5] and 16% in the test on Rattus norvegicus [3].
With `CC(C)=CCSc1cc(=O)n2c3c(nc2n1Cc1ccccc1)N(C)CN(C)C3=O`, the inhibition in vivo at 25 mg/kg was -16% in the test on Rattus norvegicus [1] and 8% in the test on Rattus norvegicus [2].
As for `CN1CN(C)c2nc3n(Cc4ccccc4)c(O)c(C(=O)Nc4ccccc4)c(=O)n3c2C1=O`, the results for the inhibition in vivo at 50 mg/kg in the test with Rattus norvegicus [4] and with Rattus norvegicus [5] were 23% and -21%, respectively.
For `CN1CN(C)c2nc3n(Cc4ccccc4)c(=O)/c(=C\O)c(=O)n3c2C1=O`, the inhibition in vivo at 50 mg/kg stood at 32% in the test on Rattus norvegicus [4], 6% with Rattus norvegicus [5] and 34% in the test on Rattus norvegicus [3].
As for `C=CCc1c(O)n(Cc2ccc(F)cc2)c2nc3c(n2c1=O)C(=O)N(C)CN3C`, the inhibition in vivo at 50 mg/kg was 49% with Rattus norvegicus [4], 10% in the test with Rattus norvegicus [5] and 40% in the test with Rattus norvegicus [3].
With `CCOC(=O)Cc1c(O)n(Cc2ccccc2)c2nc3c(n2c1=O)C(=O)N(C)CN3C`, the inhibition in vivo at 25 mg/kg in the test with Rattus norvegicus [1] is 18%; in the test on Rattus norvegicus [2] it was 20%. Moreover, the inhibition in vivo at 50 mg/kg in the test with Rattus norvegicus [3] stood at 14%.
Take `COc1ccc(Cn2c(O)c(CC=C(C)C)c(=O)n3c4c(nc23)N(C)CN(C)C4=O)cc1`: the inhibition in vivo at 25 mg/kg is 45% in the test on Rattus norvegicus [1] and 69% in the test with Rattus norvegicus [2]. The inhibition in vivo at 12.5 mg/kg in the test with Rattus norvegicus [6] came out at 40%; in the test on Rattus norvegicus [7] it was 63%. Further, the ED50 in the test on Rattus norvegicus [9] worked out at 14 mg/kg.
As for `CC(C)CCc1c(O)n(Cc2ccccc2)c2nc3c(n2c1=O)C(=O)N(C)CN3C`, the figures for the inhibition in vivo at 45 mg/kg in the test with Rattus norvegicus [16] and in the test on Rattus norvegicus [17] were 23% and 51%, respectively.
Turning to `Cn1c(=O)c2[nH]cnc2n(C)c1=O` [AMINOPHYLLINE], in test [18], the IC50 (as a rule, the concentration at which inhibition is half-maximal) was 30 µM.

Source of the values: ChEMBL document CHEMBL1124662, “Antiinflammatory activity of a series of substituted 2,3-dihydro-6-hydroxypyrimido[2,1-f]purine-4,8(1H,9H)-diones” (J Med Chem, 1989).
